Measurements from ChEMBL document CHEMBL1914423, “New imidazo[2,1-b]thiazole derivatives: synthesis, in vitro anticancer evaluation, and in silico studies” (Eur J Med Chem, 2011).

What follows are compounds tested on MCF7 (assay: Anticancer activity against human MCF7 cells assessed as cell growth at 10^-5 M after 48 hrs by SRB assay). Conditions: MCF7, 48 h, read-out: Activity.
Format: functional
Procedure, shortened: (§1)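 NCI-60 single-dose screen at one concentration. Cells grown in RPMI 1640 with 5% FBS and 2 mM L-glutamine, plated at 5000–40,000 cells/well, and pre-incubated 24 h at 37 °C in 5% CO2 before DMSO-dissolved drug was added. Cells fixed with TCA, SRB-stained, absorbance read at 515 nm. Percent growth calculated against time-zero and untreated control plates.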

Structure (SMILES) | growth at 10 µM [%]
COc1cccc(-c2nc3sccn3c2-c2ccnc(NCCNC(=O)c3ccccc3)n2)c1 | 81.7

What follows are compounds tested on CCRF-CEM (assay: Anticancer activity against human CCRF-CEM cells assessed as cell growth at 10^-5 M after 48 hrs by SRB assay). Conditions: read-out: Activity.
Format: functional
Procedure, shortened: as §1

Structure (SMILES) | growth at 10 µM [%]
COc1cccc(-c2nc3sccn3c2-c2ccnc(NCCNC(=O)c3ccccc3)n2)c1 | 52.5

Each compound was assayed on U-251 (assay: Anticancer activity against human U251 cells assessed as cell growth at 10^-5 M after 48 hrs by SRB assay). Conditions: U-251, 48 h, read-out: Activity.
Format: functional
Procedure, shortened: (§2)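 NCI-60 single-dose screen: cells in RPMI 1640 with 5% FBS and 2 mM L-glutamine, plated at 5000–40,000 cells/well by doubling time, and preincubated 24 h at 37 °C. Compound given at one concentration from DMSO stock. Cells TCA-fixed and SRB-stained, absorbance at 515 nm. Percent growth relative to time-zero and untreated controls; inhibition % = 100 − growth %.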

Structure (SMILES) | growth at 10 µM [%]
COc1cccc(-c2nc3sccn3c2-c2ccnc(NCCNC(=O)c3ccccc3)n2)c1 | 102

The compounds below were run on Malme-3M (assay: Anticancer activity against human MALME-3M cells assessed as cell growth at 10^-5 M after 48 hrs by SRB assay). Conditions: read-out: Activity.
Format: functional
Procedure, shortened: as §1

Structure (SMILES) | growth at 10 µM [%]
COc1cccc(-c2nc3sccn3c2-c2ccnc(NCCNC(=O)c3ccccc3)n2)c1 | 26.7

What follows are compounds tested on ACHN (assay: Anticancer activity against human ACHN cells assessed as cell growth at 10^-5 M after 48 hrs by SRB assay). Conditions: read-out: Activity.
Format: functional
Procedure, shortened: as §1

Structure (SMILES) | growth at 10 µM [%]
COc1cccc(-c2nc3sccn3c2-c2ccnc(NCCNC(=O)c3ccccc3)n2)c1 | 65.8

What follows are compounds tested on EKVX (assay: Anticancer activity against human EKVX cells assessed as cell growth at 10^-5 M after 48 hrs by SRB assay). Conditions: read-out: Activity.
Format: functional
Procedure, shortened: as §1

Structure (SMILES) | growth at 10 µM [%]
COc1cccc(-c2nc3sccn3c2-c2ccnc(NCCNC(=O)c3ccccc3)n2)c1 | 106

What follows are compounds tested on BT-549 (assay: Anticancer activity against human BT549 cells assessed as cell growth at 10^-5 M after 48 hrs by SRB assay). Conditions: BT-549, 48 h, read-out: Activity.
Format: functional
Procedure, shortened: as §1

Structure (SMILES) | growth at 10 µM [%]
COc1cccc(-c2nc3sccn3c2-c2ccnc(NCCNC(=O)c3ccccc3)n2)c1 | 85.1

These compounds were tested on A498 (assay: Anticancer activity against human A498 cells assessed as cell growth at 10^-5 M after 48 hrs by SRB assay). Conditions: A498, 48 h, read-out: Activity.
Format: functional
Procedure, shortened: as §1

Structure (SMILES) | growth at 10 µM [%]
COc1cccc(-c2nc3sccn3c2-c2ccnc(NCCNC(=O)c3ccccc3)n2)c1 | 66.3

Each compound was assayed on NCI-H522 (assay: Anticancer activity against human NCI-H522 cells assessed as cell growth at 10^-5 M after 48 hrs by SRB assay). Conditions: NCI-H522, 48 h, read-out: Activity.
Format: functional

Structure (SMILES) | growth at 10 µM [%]
COc1cccc(-c2nc3sccn3c2-c2ccnc(NCCNC(=O)c3ccccc3)n2)c1 | 61.8

Each compound was assayed on 786-0 (assay: Anticancer activity against human 786-0 cells assessed as cell growth at 10^-5 M after 48 hrs by SRB assay). Conditions: 786-0, 48 h, read-out: Activity.
Format: functional
Procedure, shortened: as §1

Structure (SMILES) | growth at 10 µM [%]
COc1cccc(-c2nc3sccn3c2-c2ccnc(NCCNC(=O)c3ccccc3)n2)c1 | 78.4

What follows are compounds tested on NCI-H226 (assay: Anticancer activity against human NCI-H226 cells assessed as cell growth at 10^-5 M after 48 hrs by SRB assay). Conditions: NCI-H226, 48 h, read-out: Activity.
Format: functional

Structure (SMILES) | growth at 10 µM [%]
COc1cccc(-c2nc3sccn3c2-c2ccnc(NCCNC(=O)c3ccccc3)n2)c1 | 79.3

Each compound was assayed on SK-MEL-2 (assay: Anticancer activity against human SK-MEL-2 cells assessed as cell growth at 10^-5 M after 48 hrs by SRB assay). Conditions: SK-MEL-2, 48 h, read-out: Activity.
Format: functional

Structure (SMILES) | growth at 10 µM [%]
COc1cccc(-c2nc3sccn3c2-c2ccnc(NCCNC(=O)c3ccccc3)n2)c1 | 73.3

These compounds were tested on SF-268 (assay: Anticancer activity against human SF268 cells assessed as cell growth at 10^-5 M after 48 hrs by SRB assay). Conditions: SF-268, 48 h, read-out: Activity.
Format: functional

Structure (SMILES) | growth at 10 µM [%]
COc1cccc(-c2nc3sccn3c2-c2ccnc(NCCNC(=O)c3ccccc3)n2)c1 | 92.7

The compounds below were run on RPMI-8226 (assay: Anticancer activity against human RPMI8226 cells assessed as cell growth at 10^-5 M after 48 hrs by SRB assay). Conditions: RPMI-8226, 48 h, read-out: Activity.
Format: functional

Structure (SMILES) | growth at 10 µM [%]
COc1cccc(-c2nc3sccn3c2-c2ccnc(NCCNC(=O)c3ccccc3)n2)c1 | 41.6

What follows are compounds tested on MDA-MB-231 (assay: Anticancer activity against human MDA-MB-231 cells assessed as cell growth at 10^-5 M after 48 hrs by SRB assay). Conditions: MDA-MB-231, 48 h, read-out: Activity.
Format: functional
Procedure, shortened: as §1

Structure (SMILES) | growth at 10 µM [%]
COc1cccc(-c2nc3sccn3c2-c2ccnc(NCCNC(=O)c3ccccc3)n2)c1 | 83.5

The compounds below were run on SF-539 (assay: Anticancer activity against human SF539 cells assessed as cell growth at 10^-5 M after 48 hrs by SRB assay). Conditions: SF-539, 48 h, read-out: Activity.
Format: functional

Structure (SMILES) | growth at 10 µM [%]
COc1cccc(-c2nc3sccn3c2-c2ccnc(NCCNC(=O)c3ccccc3)n2)c1 | 97.7

Each compound was assayed on OVCAR-8 (assay: Anticancer activity against human OVCAR8 cells assessed as cell growth at 10^-5 M after 48 hrs by SRB assay). Conditions: OVCAR-8, 48 h, read-out: Activity.
Format: functional

Structure (SMILES) | growth at 10 µM [%]
COc1cccc(-c2nc3sccn3c2-c2ccnc(NCCNC(=O)c3ccccc3)n2)c1 | 62.5

Each compound was assayed on OVCAR-5 (assay: Anticancer activity against human OVCAR5 cells assessed as cell growth at 10^-5 M after 48 hrs by SRB assay). Conditions: OVCAR-5, 48 h, read-out: Activity.
Format: functional

Structure (SMILES) | growth at 10 µM [%]
COc1cccc(-c2nc3sccn3c2-c2ccnc(NCCNC(=O)c3ccccc3)n2)c1 | 99.1

The compounds below were run on HOP-92 (assay: Anticancer activity against human HOP92 cells assessed as cell growth at 10^-5 M after 48 hrs by SRB assay). Conditions: HOP-92, 48 h, read-out: Activity.
Format: functional
Procedure, shortened: as §1

Structure (SMILES) | growth at 10 µM [%]
COc1cccc(-c2nc3sccn3c2-c2ccnc(NCCNC(=O)c3ccccc3)n2)c1 | 77.8

The compounds below were run on UO-31 (assay: Anticancer activity against human UO31 cells assessed as cell growth at 10^-5 M after 48 hrs by SRB assay). Conditions: UO-31, 48 h, read-out: Activity.
Format: functional
Procedure, shortened: as §2

Structure (SMILES) | growth at 10 µM [%]
COc1cccc(-c2nc3sccn3c2-c2ccnc(NCCNC(=O)c3ccccc3)n2)c1 | 53.8

These compounds were tested on NCI-H322M (assay: Anticancer activity against human NCI-H322M cells assessed as cell growth at 10^-5 M after 48 hrs by SRB assay). Conditions: read-out: Activity.
Format: functional

Structure (SMILES) | growth at 10 µM [%]
COc1cccc(-c2nc3sccn3c2-c2ccnc(NCCNC(=O)c3ccccc3)n2)c1 | 110

What follows are compounds tested on OVCAR-3 (assay: Anticancer activity against human OVCAR3 cells assessed as cell growth at 10^-5 M after 48 hrs by SRB assay). Conditions: OVCAR-3, 48 h, read-out: Activity.
Format: functional

Structure (SMILES) | growth at 10 µM [%]
COc1cccc(-c2nc3sccn3c2-c2ccnc(NCCNC(=O)c3ccccc3)n2)c1 | 89.2

These compounds were tested on KM12 (assay: Anticancer activity against human KM12 cells assessed as cell growth at 10^-5 M after 48 hrs by SRB assay). Conditions: KM12, 48 h, read-out: Activity.
Format: functional
Procedure, shortened: as §1

Structure (SMILES) | growth at 10 µM [%]
COc1cccc(-c2nc3sccn3c2-c2ccnc(NCCNC(=O)c3ccccc3)n2)c1 | 87.8

What follows are compounds tested on SNB-75 (assay: Anticancer activity against human SNB75 cells assessed as cell growth at 10^-5 M after 48 hrs by SRB assay). Conditions: SNB-75, 48 h, read-out: Activity.
Format: functional
Procedure, shortened: as §2

Structure (SMILES) | growth at 10 µM [%]
COc1cccc(-c2nc3sccn3c2-c2ccnc(NCCNC(=O)c3ccccc3)n2)c1 | 92.6

The compounds below were run on DU-145 (assay: Anticancer activity against human DU145 cells assessed as cell growth at 10^-5 M after 48 hrs by SRB assay). Conditions: DU-145, 48 h, read-out: Activity.
Format: functional
Procedure, shortened: as §1

Structure (SMILES) | growth at 10 µM [%]
COc1cccc(-c2nc3sccn3c2-c2ccnc(NCCNC(=O)c3ccccc3)n2)c1 | 100

What follows are compounds tested on LOX IMVI (assay: Anticancer activity against human LOXIMVI cells assessed as cell growth at 10^-5 M after 48 hrs by SRB assay). Conditions: read-out: Activity.
Format: functional
Procedure, shortened: as §1

Structure (SMILES) | growth at 10 µM [%]
COc1cccc(-c2nc3sccn3c2-c2ccnc(NCCNC(=O)c3ccccc3)n2)c1 | 54.8

These compounds were tested on HOP-62 (assay: Anticancer activity against human HOP62 cells assessed as cell growth at 10^-5 M after 48 hrs by SRB assay). Conditions: HOP-62, 48 h, read-out: Activity.
Format: functional
Procedure, shortened: as §1

Structure (SMILES) | growth at 10 µM [%]
COc1cccc(-c2nc3sccn3c2-c2ccnc(NCCNC(=O)c3ccccc3)n2)c1 | 111

Each compound was assayed on T47D (assay: Anticancer activity against human T47D cells assessed as cell growth at 10^-5 M after 48 hrs by SRB assay). Conditions: read-out: Activity.
Format: functional
Procedure, shortened: as §2

Structure (SMILES) | growth at 10 µM [%]
COc1cccc(-c2nc3sccn3c2-c2ccnc(NCCNC(=O)c3ccccc3)n2)c1 | 61.9

What follows are compounds tested on HCT-116 (assay: Anticancer activity against human HCT116 cells assessed as cell growth at 10^-5 M after 48 hrs by SRB assay). Conditions: HCT-116, 48 h, read-out: Activity.
Format: functional
Procedure, shortened: as §1

Structure (SMILES) | growth at 10 µM [%]
COc1cccc(-c2nc3sccn3c2-c2ccnc(NCCNC(=O)c3ccccc3)n2)c1 | 81.8

These compounds were tested on HT-29 (assay: Anticancer activity against human HT-29 cells assessed as cell growth at 10^-5 M after 48 hrs by SRB assay). Conditions: HT-29, 48 h, read-out: Activity.
Format: functional
Procedure, shortened: as §1

Structure (SMILES) | growth at 10 µM [%]
COc1cccc(-c2nc3sccn3c2-c2ccnc(NCCNC(=O)c3ccccc3)n2)c1 | 53.5

Each compound was assayed on NCI-H23 (assay: Anticancer activity against human NCI-H23 cells assessed as cell growth at 10^-5 M after 48 hrs by SRB assay). Conditions: NCI-H23, 48 h, read-out: Activity.
Format: functional

Structure (SMILES) | growth at 10 µM [%]
COc1cccc(-c2nc3sccn3c2-c2ccnc(NCCNC(=O)c3ccccc3)n2)c1 | 87.3

Each compound was assayed on HCT-15 (assay: Anticancer activity against human HCT15 cells assessed as cell growth at 10^-5 M after 48 hrs by SRB assay). Conditions: HCT-15, 48 h, read-out: Activity.
Format: functional
Procedure, shortened: as §1

Structure (SMILES) | growth at 10 µM [%]
COc1cccc(-c2nc3sccn3c2-c2ccnc(NCCNC(=O)c3ccccc3)n2)c1 | 81.9

The compounds below were run on SK-OV-3 (assay: Anticancer activity against human SKOV3 cells assessed as cell growth at 10^-5 M after 48 hrs by SRB assay). Conditions: SK-OV-3, 48 h, read-out: Activity.
Format: functional

Structure (SMILES) | growth at 10 µM [%]
COc1cccc(-c2nc3sccn3c2-c2ccnc(NCCNC(=O)c3ccccc3)n2)c1 | 88.5
